Assays:
[1] = tested on: Lung; test: Drug uptake in mouse lung at 102 mg/kg, po administered as single dose at 2 hrs post dose; assay type: ADME, organism-based; conditions: in vivo
Outline: (§1)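 Mice, three per time point, single oral dose of 102 mg/kg (equivalent to 50 mg/kg gemcitabine). Heart, liver, spleen, lung, kidney and brain collected at 0.16, 0.5 and 2 h, rinsed in saline. 0.3 g tissue homogenized 1 min in 1 mL saline, spun 13,000 rpm 4 °C 5 min. Gemcitabine measured in supernatant.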

[2] = tested on: BXPC-3; test: Cytotoxicity against human BxPC3 cells assessed as decrease in cell viability after 48 hrs by MTT assay; assay type: functional, cell-based
Outline: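 BxPC-3 and Caco-2 cells exposed to compounds for 48 h. Viability read by MTT assay kit. IC50 calculated from dose-response.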

[3] = tested on: Mus musculus; test: Toxicity in Kunming mouse assessed as fibrosis in cardiac muscle at 102 mg/kg, po administered once daily for 14 days by hematoxylin/eosin staining based optical microscopic analysis; assay type: organism-based; conditions: in vivo, 336 h
Outline: (§2)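 Kunming mice, four per group, dosed orally once daily for 14 days with 102 mg/kg or saline control; body weight recorded every other day. Heart, liver, spleen, lung and kidney fixed in 10% buffered formalin, paraffin-embedded, sectioned, stained with hematoxylin and eosin, and examined by optical microscopy.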

[4] = tested on: Heart; test: Drug uptake in mouse heart at 102 mg/kg, po administered as single dose at 0.5 hrs post dose; assay type: ADME, organism-based; conditions: in vivo; outline: as §1
[5] = tested on: Lung; test: Drug uptake in mouse lung at 102 mg/kg, po administered as single dose at 0.5 hrs post dose; assay type: ADME, organism-based; conditions: in vivo; outline: as §1
[6] = Half life in rat intestinal homogenates at 5 uM by HPLC method; assay type: ADME, tissue-based, Intestine
Outline: (§3)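 Compound at 5 µM final in rat plasma, 20% rat hepatic homogenate or 20% rat intestinal homogenate at 37 °C for 24 h. Homogenates made by homogenizing 0.3 g saline-washed tissue in 1 mL saline, spun 13,000 rpm 4 °C 5 min. Sampled at intervals, analysed by HPLC. t1/2 = 0.693/k.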

[7] = tested on: Rattus norvegicus; test: AUC (0 to 24 hrs) in Wistar rat at 50 mg/kg, po administered as single dose by UPLC-MS/MS method; assay type: ADME, organism-based; parameters: dose 50 mg/kg, time < 24 hr, route oral; conditions: in vivo
Outline: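 Wistar rats, six per group, single oral dose equivalent to 50 mg/kg gemcitabine; separate group given gemcitabine iv at 7.5 mg/kg. Oral sampling at 5, 10, 15, 30 min and 1, 2, 4, 6, 8, 12, 24 h; iv at 15, 30 min and 2, 4, 8, 12, 24 h. Blood into THU-pretreated heparinized tubes, centrifuged 3000 × g 15 min, plasma at -80 °C. Prodrug and gemcitabine quantified by UPLC-MS/MS. F = AUCpo×Div/AUCiv/Dpo×100%.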

[8] = molecular target: T1, Organic cation/carnitine transporter 2 (Homo sapiens, UniProt O76082); test: Ratio of drug transport assessed as OCTN2 transporter mediated cell permeability in human Caco2 cells at 25 uM in absence of L-carnitine to drug transport assessed as OCTN2 transporter mediated cell permeability in human Caco2 cells at 25 uM in presence of L-carnitine; assay type: ADME, cell-based; conditions: caco-2, 25 µM
T1 sequence (O76082 whole entry): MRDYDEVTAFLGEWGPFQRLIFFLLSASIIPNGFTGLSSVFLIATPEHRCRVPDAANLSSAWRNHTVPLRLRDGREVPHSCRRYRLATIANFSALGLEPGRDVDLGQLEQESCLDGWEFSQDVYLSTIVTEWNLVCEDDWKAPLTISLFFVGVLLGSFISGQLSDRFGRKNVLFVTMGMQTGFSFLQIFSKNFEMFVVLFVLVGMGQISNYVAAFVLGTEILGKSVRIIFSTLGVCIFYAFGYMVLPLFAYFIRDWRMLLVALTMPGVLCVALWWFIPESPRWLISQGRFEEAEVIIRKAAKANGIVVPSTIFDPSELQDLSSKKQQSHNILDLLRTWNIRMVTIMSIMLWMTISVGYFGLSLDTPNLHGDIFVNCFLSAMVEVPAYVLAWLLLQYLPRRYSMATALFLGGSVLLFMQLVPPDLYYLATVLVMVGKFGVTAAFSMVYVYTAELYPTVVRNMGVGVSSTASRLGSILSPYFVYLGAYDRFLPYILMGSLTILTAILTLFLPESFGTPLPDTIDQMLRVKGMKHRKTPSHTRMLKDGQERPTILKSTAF
Outline: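 Caco-2 cells seeded at 1.0×10^5 cells/well on 0.4 µm polycarbonate inserts, cultured 21 days in MEM; monolayers with TEER over 250 Ω·cm² used. Compound at 25 µM final in HBSS, added apically, with or without 100 µM L-carnitine, 37 °C. Basolateral samples taken at 15, 30, 45, 60, 90, 120 min. Analysed by UPLC-MS/MS to give Papp. Triplicate runs.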

[9] = tested on: Mus musculus; test: Toxicity in Kunming mouse assessed as inflammatory infiltrates in cardiac muscle at 102 mg/kg, po administered once daily for 14 days by hematoxylin/eosin staining based optical microscopic analysis; assay type: organism-based; conditions: in vivo, 336 h; outline: as §2
[10] = tested on: Mus musculus; test: Toxicity in Kunming mouse assessed as inflammatory infiltrates in hepatocytes at 102 mg/kg, po administered once daily for 14 days by hematoxylin/eosin staining based optical microscopic analysis; assay type: organism-based; conditions: in vivo, 336 h; outline: as §2
[11] = tested on: Mus musculus; test: Toxicity in Kunming mouse assessed as inflammatory infiltrates in spleen at 102 mg/kg, po administered once daily for 14 days by hematoxylin/eosin staining based optical microscopic analysis; assay type: organism-based; conditions: in vivo, 336 h
Outline: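 Kunming mice, four per group, dosed orally once daily for 14 days with test article or physiological saline control, body weight recorded every other day. After sacrifice, heart, liver, spleen, lung and kidney were fixed at once in 10% buffered formalin, paraffin-embedded, sectioned, H&E stained and examined by optical microscopy for hydropic degeneration, inflammatory infiltrates and fibrosis.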

[12] = Half life in rat plasma at 5 uM by HPLC method; assay type: ADME, cell-free; outline: as §3
[13] = Half life in pH 1.2 phosphate buffer at 5 uM by HPLC method; assay type: physicochemical
Outline: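 Compound dissolved at 5 µM in phosphate buffer (pH 1.2, 6.8 or 7.4), held at 37 °C for 24 h. Aliquots taken at intervals and analysed by HPLC. t1/2 = 0.693/k from linear regression of pseudo-first-order kinetics.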

[14] = tested on: Mus musculus; test: Toxicity in Kunming mouse assessed as […] degeneration in hepatocytes at 102 mg/kg, po administered once daily for 14 days by hematoxylin/eosin staining based optical microscopic analysis; assay type: organism-based; conditions: in vivo, 336 h; outline: as §2

- Drug uptake [1]: Not Active
- Drug uptake [4]: Active
- Drug uptake [5]: Active
- half-life at 5 µM [6]: 78.7 h
- AUC [7]: 24300 ng·h/mL
- Ratio [8]: 1.6 to 3.6
- half-life at 5 µM [12]: 6.2 h
- half-life at 5 µM [13]: 4.4 h
Structure (SMILES): C[N+](C)(C)CC(CC(=O)[O-])OC(=O)CCCCC(=O)Nc1ccn([C@@H]2O[C@H](CO)[C@@H](O)C2(F)F)c(=O)n1 (stereo not given in full)
- Activity [2]: Dose-dependent effect
- IC50 ([2]; BXPC-3, 48 h): 320 nM
- Activity [3]: Non-Toxic
- Activity [9]: Non-Toxic
- Activity [10]: Non-Toxic
- Activity [11]: Non-Toxic
- Activity [14]: Non-Toxic
